According to ChEMBL document CHEMBL1125612, “Synthesis and biological activity of D3-trishomocubyl-4-amines” (J Med Chem, 1991):

What was measured:
[1] = organism: Mus musculus; experiment: Anticataleptic activity for reversing the reserpine-induced catalepsy in mice.; type: functional
Summary of the method: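 Male CD-1 mice fasted 18 h, given reserpine 5 mg/kg i.p. 4 h before oral compound (1% tragacanth, 10 mL/kg; 100, 30, 10 mg/kg; groups of five).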

[2] = Acute toxicity in mice (24 hours).; type: organism-based; details: mouse, in vivo
[3] = tested on: Mus musculus; experiment: Anti-oxotremorine activity (anticholinergic property) and reduction of salivation in mice at a dose of 10 mg/kg.; type: functional
Summary of the method: (§1)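 Male CD-1 mice, food withheld 18 h, water ad libitum except during observation. Compound in 1% tragacanth given orally (10 mL/kg) to groups of 10 at 100, 30 or 10 mg/kg. Oxotremorine 0.4 mg/kg i.p. 30 min later. Salivation and tremor each scored 0-3 at 10, 20 and 30 min after oxotremorine. Mean score ±SEM.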

[4] = tested on: Mus musculus; experiment: Anti-oxotremorine activity (anticholinergic property) and reduction of tremor in mice at a dose of 10 mg/kg.; type: functional; summary of the method: as §1
[5] = tested on: Mus musculus; experiment: Anti-oxotremorine activity (anticholinergic property) and reduction of salivation in mice at a dose of 100 mg/kg.; type: functional; summary of the method: as §1
[6] = tested on: Mus musculus; experiment: Anti-oxotremorine activity (anticholinergic property) and reduction of tremor in mice at a dose of 100 mg/kg.; type: functional; summary of the method: as §1
[7] = tested on: Mus musculus; experiment: Anti-oxotremorine activity (anticholinergic property) and reduction of tremor in mice at a dose of 30 mg/kg.; type: functional
Summary of the method: (§2)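 Male CD-1 mice, food-deprived 18 h, with water ad libitum except during observation. Groups of 10 received oral treatment in 1% tragacanth at 10 mL/kg. Test agents were dosed at 100, 30 or 10 mg/kg; the reference standard or vehicle was given instead where used. Oxotremorine 0.4 mg/kg i.p. followed 30 min later. Tremor and salivation were each scored 0-3 at 10, 20 and 30 min, reported as mean score ± SEM.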

[8] = tested on: Mus musculus; experiment: Anti-oxotremorine activity (anticholinergic property) and reduction of salivation in mice at a dose of 30 mg/kg.; type: functional; summary of the method: as §2
[9] = tested on: Mus musculus; experiment: Anti-oxotremorine activity (anticholinergic property) and reduction of tremor in mice at a dose of 3 mg/kg.; type: functional
[10] = tested on: Mus musculus; experiment: Anti-oxotremorine activity (anticholinergic property) and reduction of salivation in mice at a dose of 3 mg/kg.; type: functional

SMILES	ED50 [1] [mg/kg]	LD50 at 24 h [2] [mg/kg]	Mean score [3]	Mean score [4]	Mean score [5]	Mean score [6]	Mean score [7]	Mean score [8]	Mean score [9]	Mean score [10]
CCCCN[C@H]1[C@H]2C3C4C[C@H]2[C@H]2C4CC3C21C (stereo not given in full)	15	150	1.2	1.2						
NC12CC3CC(CC(C3)C1)C2 [AMANTADINE]	17				1.1	1.7				
CC12C3CC4C5C[C@H]([C@H](C53)[C@@H]1NCCc1ccccc1)[C@@H]42 (stereo not given in full)	150	> 1000					1.3	1.3		
CC12C3CC4C5C[C@H]([C@H](C53)[C@@H]1NCc1ccccc1)[C@@H]42 (stereo not given in full)	34	> 1000					1.5	1.5		
CCN[C@H]1[C@H]2C3C4C[C@H]2[C@H]2C4CC3C21c1ccccc1 (stereo not given in full)	14	261	1	1.3						
CN1[C@@H]2CC[C@H]1C[C@@H](OC(=O)C(CO)c1ccccc1)C2 (stereo not given in full) [ATROPINE]									0.5	0
N[C@H]1[C@H]2C3C4C[C@H]2[C@H]2C4CC3C21c1ccccc1 (stereo not given in full)	16	681					1.6	1.2		
